Data taken from ChEMBL document CHEMBL1154312, “Inhibition of ErbB2(Her2) expression with small molecule transcription factor mimics” (Bioorg Med Chem Lett, 2009).
pIC50, pKd: −log10 of the molar value. Calls of active or inactive are those of the source. The calls are words filed in the database; no cut-off is given here.

Experiments:
[1] = biological target: Mediator of RNA polymerase II transcription subunit 23 (Homo sapiens); assay: Inhibition of ESX-Med23 interaction assessed as binding affinity to Med23 (352-625) by fluorescence polarization
[2] = biological target: T1, ETS-related transcription factor Elf-3/Vitamin D3 receptor-interacting protein (ESX/MED23) (Homo sapiens) (UniProt Q9ULK4+P78545); assay: Inhibition of ESX-Med23 interaction in human BT474 cells assessed as down regulation of ErbB2 expression after 24 hrs by Western blotting; format: cell-based; settings: BT-474
CAL-27 = assay: Cytotoxicity against human CAL27 cells; format: functional, cell-based
MCF7 = assay: Cytotoxicity against human MCF7 cells after 24 hrs by WST-1 assay; format: functional, cell-based; settings: MCF7, 24 h
SCC-25 = assay: Cytotoxicity against human SCC25 cells; format: functional, cell-based
SCC-15 = assay: Cytotoxicity against human SCC15 cells; format: functional, cell-based
[3] = biological target: T1, ETS-related transcription factor Elf-3/Vitamin D3 receptor-interacting protein (ESX/MED23) (Homo sapiens); assay: Inhibition of ESX-Med23 interaction in human SK-BR-3 cells assessed as down regulation of ErbB2 expression by Western blotting; format: cell-based
Summary of the method: (§1)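 SkBr3 cells treated 6 h with compound in DMSO at 0.625–50 μM (comparator 10, 50 μM), DMSO control; ErbB2 protein level by Western blot.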

SK-BR-3 = assay: Cytotoxicity against human SK-BR-3 cells after 24 hrs by WST-1 assay; format: functional, cell-based
[4] = biological target: T1, ETS-related transcription factor Elf-3/Vitamin D3 receptor-interacting protein (ESX/MED23) (Homo sapiens); assay: Inhibition of ESX-Med23 interaction in human BT474 cells assessed as reduction in ErbB2 mRNA level after 6 hrs by qPCR relative to control; format: cell-based; settings: BT-474
Summary of the method: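 BT-474 cells given compound in DMSO at 10 μM for 6 h; ErbB2 mRNA quantified by qPCR, normalized to GAPDH and expressed relative to DMSO; average of 16 experiments each in quadruplicate, s.e.m., Student's t-test.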

[5] = biological target: T1, ETS-related transcription factor Elf-3/Vitamin D3 receptor-interacting protein (ESX/MED23) (Homo sapiens); assay: Inhibition of ESX-Med23 interaction in human BT474 cells assessed as down regulation of ErbB2 expression up to 50 uM by Western blotting; format: cell-based; settings: BT-474
[6] = biological target: T1, ETS-related transcription factor Elf-3/Vitamin D3 receptor-interacting protein (ESX/MED23) (Homo sapiens); assay: Inhibition of ESX-Med23 interaction in human SK-BR-3 cells assessed as down regulation of ErbB2 expression at 25 uM by Western blotting; format: cell-based
Summary of the method: as §1

T1 sequence (P78545 whole entry, looked up): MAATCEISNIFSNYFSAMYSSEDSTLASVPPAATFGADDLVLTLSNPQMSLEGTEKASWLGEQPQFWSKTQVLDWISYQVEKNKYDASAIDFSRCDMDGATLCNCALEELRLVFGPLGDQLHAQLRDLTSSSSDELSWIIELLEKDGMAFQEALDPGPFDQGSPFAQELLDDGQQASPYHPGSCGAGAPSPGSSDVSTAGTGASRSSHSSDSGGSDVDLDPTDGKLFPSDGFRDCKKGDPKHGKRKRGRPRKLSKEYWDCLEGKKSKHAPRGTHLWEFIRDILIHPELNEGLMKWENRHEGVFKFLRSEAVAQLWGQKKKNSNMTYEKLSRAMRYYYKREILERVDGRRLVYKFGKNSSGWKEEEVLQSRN
T1 sequence (Q9ULK4 whole entry, looked up): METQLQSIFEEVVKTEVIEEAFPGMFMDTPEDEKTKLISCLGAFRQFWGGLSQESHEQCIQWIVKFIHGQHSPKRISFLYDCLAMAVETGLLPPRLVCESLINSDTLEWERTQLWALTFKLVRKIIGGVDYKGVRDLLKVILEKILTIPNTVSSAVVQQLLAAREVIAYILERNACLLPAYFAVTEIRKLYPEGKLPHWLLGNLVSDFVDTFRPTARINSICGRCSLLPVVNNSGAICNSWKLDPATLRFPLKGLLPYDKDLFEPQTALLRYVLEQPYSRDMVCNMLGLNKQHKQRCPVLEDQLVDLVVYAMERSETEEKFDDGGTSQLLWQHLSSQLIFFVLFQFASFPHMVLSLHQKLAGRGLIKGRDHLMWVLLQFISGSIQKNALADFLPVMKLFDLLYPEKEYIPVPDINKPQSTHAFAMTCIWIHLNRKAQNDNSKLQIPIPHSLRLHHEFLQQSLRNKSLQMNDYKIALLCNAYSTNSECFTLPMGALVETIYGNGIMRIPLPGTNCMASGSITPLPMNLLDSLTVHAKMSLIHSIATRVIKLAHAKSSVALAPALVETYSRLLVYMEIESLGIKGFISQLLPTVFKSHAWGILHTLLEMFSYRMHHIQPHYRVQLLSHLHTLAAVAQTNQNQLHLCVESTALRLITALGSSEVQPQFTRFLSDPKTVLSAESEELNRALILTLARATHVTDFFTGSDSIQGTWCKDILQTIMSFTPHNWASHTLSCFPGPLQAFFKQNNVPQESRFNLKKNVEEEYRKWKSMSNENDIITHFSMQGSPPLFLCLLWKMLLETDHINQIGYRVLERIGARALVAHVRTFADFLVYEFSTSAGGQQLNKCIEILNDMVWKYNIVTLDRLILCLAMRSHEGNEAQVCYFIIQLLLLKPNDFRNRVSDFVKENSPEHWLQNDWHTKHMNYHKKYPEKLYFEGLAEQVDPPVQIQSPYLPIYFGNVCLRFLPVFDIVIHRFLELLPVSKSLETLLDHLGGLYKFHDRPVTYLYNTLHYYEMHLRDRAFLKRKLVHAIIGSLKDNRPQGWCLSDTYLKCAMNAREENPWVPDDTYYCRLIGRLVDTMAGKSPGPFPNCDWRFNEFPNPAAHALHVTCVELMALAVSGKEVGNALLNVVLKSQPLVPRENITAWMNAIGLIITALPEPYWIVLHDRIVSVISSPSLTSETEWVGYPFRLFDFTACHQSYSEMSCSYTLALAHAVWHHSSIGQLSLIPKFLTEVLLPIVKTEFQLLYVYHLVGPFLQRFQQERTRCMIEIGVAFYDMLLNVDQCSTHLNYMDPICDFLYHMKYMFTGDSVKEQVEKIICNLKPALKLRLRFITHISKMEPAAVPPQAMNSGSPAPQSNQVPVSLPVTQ

CC(C)C[C@]1(CCO)C[C@H](CNC(=S)Nc2ccc(-c3c4ccc(=O)cc-4oc4cc(O)ccc34)c(C(=O)O)c2)ON1Cc1ccccc1
pKd [1]: 5.23

CC(C)C[C@]1(CCO)C[C@H](CNC(=S)Nc2ccc(-c3c4ccc(=O)cc-4oc4cc(O)ccc34)c(C(=O)O)c2)ON1Cc1ccc(C(F)(F)F)cc1
pKd [1]: 6.23

CC(C)C[C@]1(CCO)C[C@H](CN=[N+]=[N-])ON1Cc1ccc(C(F)(F)F)cc1
Activity [2]: Dose-dependent effect

CC(C)C[C@]1(CCO)C[C@H](CN=[N+]=[N-])ON1Cc1ccc(-c2ccccc2)cc1
pIC50 (CAL-27): 4.66 | pIC50 (MCF7): 4.57 | Activity [2]: Dose-dependent effect | pIC50 (SCC-25): 4.70 | pIC50 (SCC-15): 4.72 | Activity [3]: Active | pIC50 (SK-BR-3; SK-BR-3, 24 h): 4.85 | Activity [4]: Active

CC(C)C[C@]1(CCO)C[C@H](CNC(=S)Nc2ccc(-c3c4ccc(=O)cc-4oc4cc(O)ccc34)c(C(=O)O)c2)ON1Cc1ccc(-c2ccccc2)cc1
pKd [1]: 6.21

CC(C)C[C@]1(CCO)C[C@H](CN=[N+]=[N-])ON1Cc1ccc2ccccc2c1
Activity [2]: Dose-dependent effect

CC(C)C[C@]1(CCO)C[C@H](CN=[N+]=[N-])ON1Cc1ccccc1
Activity [5]: inactive | Activity [6]: Active | Activity (SK-BR-3): inactive

CC(C)C[C@]1(CCO)C[C@H](CNC(=S)Nc2ccc(-c3c4ccc(=O)cc-4oc4cc(O)ccc34)c(C(=O)O)c2)ON1Cc1ccc2ccccc2c1
pKd [1]: 6.00
